In the library only some 2.6% were active in any assay of this set; here they are far more common.
GSIS activator – primary screen for activators of insulin secretion dependent on glucose, INS-1E cells, GLuc reporter luminescence | INS-1E GLuc reporter insulin secretion, 2-3 h | activation, % at 16.6 µM | hit rate 0.61% among 370,000 | AID 743287;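 active = lowest replicate activation of at least 40%, so every replicate reaches that level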
miR122 inh – blocks miR-122 activity in Huh7 sensor cells; Huh7 miR-122 Renilla luciferase sensor, 48 h; neutral wells = 0, positive control = 100; activation (reporter increase), % at 12.5 µM; hit rate 0.3% among 340,000; AID 602342;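 active = mean replicate activation score at least 90 and every replicate individually at or above 90; inconclusive = only one of the two criteria met; inactive = neither criterion met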;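 also: higher luciferase means less miR-122 activity so hits act as miR-122 inhibitors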
ERAP1 HTS inh – blocks human ERAP1 aminopeptidase activity. recombinant ERAP1, Leu-AMC fluorescence, 60 min. inhibition, % at 10.7 µM. hit rate 0.15% among 340,000;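 active = mean replicate inhibition of at least 30%, or all replicates individually reaching that 30% level; inactive = mean below 30% and not every replicate reaching it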
Target sequence (Q9NZ08 whole entry, looked up): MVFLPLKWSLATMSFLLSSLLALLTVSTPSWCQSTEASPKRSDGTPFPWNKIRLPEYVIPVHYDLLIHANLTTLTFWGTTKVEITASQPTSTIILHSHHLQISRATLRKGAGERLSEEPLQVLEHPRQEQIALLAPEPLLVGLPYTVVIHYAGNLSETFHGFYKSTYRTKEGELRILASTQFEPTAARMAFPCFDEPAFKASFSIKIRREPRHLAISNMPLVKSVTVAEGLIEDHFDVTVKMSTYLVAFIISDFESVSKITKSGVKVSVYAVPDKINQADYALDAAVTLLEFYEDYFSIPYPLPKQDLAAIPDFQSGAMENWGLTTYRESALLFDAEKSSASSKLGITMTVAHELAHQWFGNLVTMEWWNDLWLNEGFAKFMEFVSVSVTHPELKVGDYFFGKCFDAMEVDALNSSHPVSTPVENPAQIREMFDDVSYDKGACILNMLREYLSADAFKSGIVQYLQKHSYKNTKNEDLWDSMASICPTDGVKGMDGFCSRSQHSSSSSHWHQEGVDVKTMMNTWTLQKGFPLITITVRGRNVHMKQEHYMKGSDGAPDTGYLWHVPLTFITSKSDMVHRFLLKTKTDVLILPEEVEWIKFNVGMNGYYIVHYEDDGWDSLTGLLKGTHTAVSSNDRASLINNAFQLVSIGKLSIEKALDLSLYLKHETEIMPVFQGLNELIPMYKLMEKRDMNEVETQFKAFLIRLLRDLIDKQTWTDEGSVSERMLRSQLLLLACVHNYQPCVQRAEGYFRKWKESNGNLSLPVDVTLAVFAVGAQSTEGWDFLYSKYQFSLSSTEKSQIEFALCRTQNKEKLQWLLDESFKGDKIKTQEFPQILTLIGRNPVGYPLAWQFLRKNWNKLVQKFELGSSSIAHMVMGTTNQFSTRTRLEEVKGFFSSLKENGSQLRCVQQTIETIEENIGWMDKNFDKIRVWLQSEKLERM
E-sel inducer – E-selectin induction on HUVECs; P16581; hit rate 0.37% among 260,000; HUVEC E-selectin immunofluorescence imaging; normalized: neutral wells 0, TNF-alpha wells 100; activation, % at 7.58 µM;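 active = mean E-selectin-positive cell signal at least 10% of the positive control, reached in at least 60% of replicates, without over 20% cell loss; inconclusive = no rule given, readout overlaps actives, possibly toxicity-flagged; inactive = the rest, including those meeting only one limit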
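assay system = HUVEC, human umbilical vein endothelial cells | input = 3,000 HUVEC seeded per well | medium = EGM-2 growth medium on 0.1% gelatin-coated wells | dosing = one compound dose added by pin transfer | signal = immunofluorescence imaging | read-out basis = % PE-positive cells | control set = TNF-alpha, DMSO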
DENV2 CPE – protects cells from dengue virus 2 cytopathic effect; CPE inhibition, % at 9.99 µM; AID 651640; DENV2-infected cells, cytopathic effect rescue, plate reader; hit rate 1.7% among 350,000; in the data active = CPE inhibition above about 20%, passing the limit was not always enough; inconclusive = no clear call, values can overlap the other calls; tested in BHK-21 cells
F508del corr – correctors of CFTR F508del function in bronchial epithelial cells. CFBE cells, YFP halide quenching; stimulated with forskolin plus potentiator P3; % fluorescence drop versus neutral controls. activity (quench increase), % at 7.58 µM. hit rate 0.36% among 350,000. AID 720511;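 active = mean added fluorescence quench of at least 8% versus neutral control, with both replicates also reaching 8%; inconclusive = only one of the mean or replicate conditions met; inactive = mean below 8% and not both replicates reaching 8%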;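 also: cells transiently co-express mutant CFTR-F508del with the halide-sensitive YFP; corrector assay measuring rescue of mutant channel to the surface after 24 h compound exposure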
Hits are given with their value; i = inactive; ? = inconclusive; nt = not tested or not shown; [ ] = remark or other dose.

SMILES	GSIS activator	miR122 inh	ERAP1 HTS inh	E-sel inducer	DENV2 CPE	F508del corr
OC[C@@H]1[C@H](c2ccc(-c3ccc(F)cc3)cc2)[C@H]2CN(Cc3ccccn3)CCCCN12	i	i	i	i	33	i
C[C@@H]1CN([C@@H](C)CO)C(=O)c2cc(C3=CCCCC3)cnc2O[C@H]1CN(C)Cc1ccncc1	i	i	i	i	i	i
CO[C@H]1CN(C)C(=O)c2ccc(NS(=O)(=O)c3cn(C)cn3)cc2OC[C@H](C)N(CCC(F)(F)F)C[C@H]1C	i	nt	i	i	i	i
COCC(=O)Nc1ccc2c(c1)OC[C@@H](C)N(Cc1cccc(F)c1)C[C@H](C)[C@@H](OC)CN(C)C2=O	i	nt	i	i	i	i
COC/C=C/C1=CC2=CC(=O)C(C)(OC(=O)c3cnc4ccccc4n3)C(=O)C2=CN1C(CO)CO (stereo not drawn)	i	i	i	i	31	i
C/C=C/c1ccc([C@@H]2[C@H](CO)N(C(=O)CC)C23CN(C(=O)c2ccccc2)C3)cc1	i	nt	i	i	i	i
CCOc1cc(OCC)c(C(C)=O)cc1OCC	i	i	i	nt	i	8.4
COc1ccc(NC(=O)N2CCCCN3[C@@H](CO)[C@@H](c4ccc(C#Cc5ccccn5)cc4)[C@@H]3C2)cc1	i	i	i	i	i	i
COc1ccc(S(=O)(=O)Nc2ccc3c(c2)C(=O)N([C@H](C)CO)C[C@H](C)[C@@H](CN(C)Cc2ccc(C(=O)O)cc2)OCCCC[C@@H](C)O3)cc1	i	i	i	i	32.6	i
COc1cccc(NC(=O)N[C@@H]2CC[C@H](CC(=O)N3CCCCC3)O[C@@H]2CO)c1	i	nt	i	i	i	i
Cc1ccc(S(=O)(=O)N(C)C[C@H]2Oc3ccc(NC(=O)Nc4ccc(C(F)(F)F)cc4)cc3C(=O)N([C@H](C)CO)C[C@H]2C)cc1	i	?	i	i	44	i
C[C@H](CO)N1C[C@H](C)[C@@H](CN(C)Cc2ccc(Oc3ccccc3)cc2)Oc2c(NC(=O)C3CCOCC3)cccc2C1=O	i	100[16.7 µM]	i	i	nt	i
O=C(NC1CCCC1)C(C1CC1)n1c(-c2ccccn2)nc2ccccc21 (stereo not drawn)	42.8	nt	i	i	i	i
COCCNC(=O)C[C@H]1CC[C@H]2[C@H](COc3ccc(NC(=O)Cc4ccccc4)cc3C(=O)N2C)O1	i	i	i	i	i	i
NC(=O)C1CCN(c2cc(Cl)nc(N)n2)CC1	i	i	i	nt	i	i
O=C(c1ccc(S(=O)(=O)Cc2cc(F)ccc2F)c([N+](=O)[O-])c1)N1CCCC1	75.6	i	i	i	i	i
CC1CCc2nc3ccc(S(=O)(=O)N4CCC(C(=O)NC5CCCC5)CC4)cc3c(C(=O)O)c2C1 (stereo not drawn)	nt	i	i	93	?	i
CC/C(=N\NC(=O)c1ccncc1)C12CC3CC(CC(C3)C1)C2	nt	i	nt	nt	nt	nt
O=C(NCc1ccc(Cl)c(Cl)c1)c1cc(C2CCCCN2C(=O)C2CCCCC2)on1 (stereo not drawn)	i	i	i	i	i	i
CC=Cc1ccc2n(c1=O)C[C@@H]1[C@@H](CO)[C@H](C(=O)Nc3ccc(-c4ccccc4)cc3)[C@H]2N1C(C)=O (mixture of isomers)	i	nt	nt	i	i	i
CCOC1=C2[C@@H](CN(S(=O)(=O)c3ccccc3)[C@H]2c2ccccc2)[C@H]2C(=O)N(c3ccccc3)C(=O)[C@H]2C1	i	i	i	i	i	i
CCOc1ccccc1-n1nnnc1SCC(=O)NC(=O)Cc1ccccc1	i	i	33	i	i	i
O=C(C[C@H]1CC[C@H]2[C@@H](COC[C@@H](O)CN2C(=O)c2ccc(F)cc2)O1)Nc1ccc(-c2ccccc2)cc1	i	i	i	i	i	i
CCCC(=O)Nc1ccc2c(c1)OC[C@H](C)N(C(=O)CC1CC1)C[C@@H](C)[C@H](OC)CN(C)C2=O	i	i	i	i	i	i
O=[N+]([O-])c1ccccc1S(=O)(=O)Nc1ccc(-c2ccc(N3CCOCC3)nn2)cc1	71.4	i	i	nt	i	i
SMILES	GSIS activator	miR122 inh	ERAP1 HTS inh	E-sel inducer	DENV2 CPE	F508del corr
CN1CCC2CC1c1cc(-c3ccc(C(F)(F)F)cc3)ccc12 (stereo not drawn)	i	i	i	i	21	i
CN1C(=O)c2cc(NS(=O)(=O)c3ccc(Cl)cc3)ccc2OC[C@@H]2O[C@H](CC(=O)N3CCc4ccccc4C3)CC[C@H]21	i	i	i	i	39.9	i
C[C@@H]1CN([C@@H](C)CO)C(=O)c2cc(C#Cc3ccncc3)cnc2O[C@@H]1CN(C)S(=O)(=O)c1ccccc1F	i	i	i	nt	i	i
OC[C@H]1Nc2ccc(-c3cccc(F)c3)cc2[C@H]2[C@@H]1CCN2Cc1ccc(F)cc1	i	i	i	i	i	i
COc1ccc(S(=O)(=O)Nc2cccc3c2O[C@H](CN(C)C(=O)Nc2cccc4ccccc24)[C@@H](C)CN([C@@H](C)CO)C3=O)cc1	i	i	nt	i	nt	i
COc1cc2ccc(C(C)=NNC(N)=S)cc2cc1OC	67	nt	i	i	i	i
Cc1noc(C)c1NC(=O)N(C)C[C@@H]1Oc2ccc(NC(=O)NC3CCCCC3)cc2CC(=O)N([C@H](C)CO)C[C@H]1C	i	i	i	i	32	i
Cc1nn(-c2ccccc2)c(C)c1/C=N/n1c(-c2ccc(C(C)(C)C)cc2)n[nH]c1=S	nt	i	nt	nt	nt	nt
C/C=C/c1ccc([C@@H]2[C@H](CO)N(C(=O)c3cnccn3)C23CN(C(=O)C2CC2)C3)cc1	i	nt	i	i	24	i
O=C(Nc1ccc(Cl)cc1)N[C@H]1CC[C@@H](CCn2cc(-c3ccccc3F)nn2)O[C@H]1CO	i	nt	i	i	i	i
COC(=O)N(C)C[C@H]1OCc2cn(nn2)CCCC(=O)N([C@@H](C)CO)C[C@H]1C	i	i	nt	i	nt	i
C[C@H]1CN([C@@H](C)CO)C(=O)Cc2cc(NC(=O)Nc3cccc4ccccc34)ccc2O[C@@H]1CN(C)S(=O)(=O)c1ccccc1	i	i	i	i	i	i
CCCCC(=O)Nc1ccc(N2CCN(S(C)(=O)=O)CC2)cc1	nt	i	nt	nt	nt	nt
C[C@@H]1CCCCO[C@H](CN(C)S(C)(=O)=O)[C@H](C)CN([C@@H](C)CO)C(=O)c2cc(NC(=O)Nc3ccc(F)cc3)ccc2O1	i	i	nt	i	i	i
Cc1ccc(-n2nnnc2SCC(=O)NC(C(=O)O)(c2ccccc2)c2ccccc2)cc1C	i	nt	i	nt	i	13
COCCNC(=O)C1(C)C=CC2(CCCCC2)N1C(=O)c1ccccc1 (stereo not drawn)	i	i	i	i	i	i
CCS(=O)(=O)N1Cc2ccccc2CC1C(=O)NCC12CC3CC(CC(C3)C1)C2 (stereo not drawn)	nt	256.2	nt	nt	nt	nt
Cc1ccc(S(=O)(=O)N2[C@@H]3CNC[C@H]2C3c2ccc(-c3ccc(C#N)cc3)cc2)cc1 (stereo partly drawn)	i	nt	i	i	29	i
Cc1ccc(S(=O)(=O)N(C)C[C@@H]2OCCCC[C@@H](C)Oc3ccc(NS(=O)(=O)c4ccc(Cl)cc4)cc3C(=O)N([C@H](C)CO)C[C@@H]2C)cc1	i	i	i	i	?	i
CCC(=O)Nc1ccc2c(c1)OC[C@H](C)N(C(=O)c1ccccc1F)C[C@H](C)[C@@H](OC)CN(C)C2=O	i	i	i	i	22	nt
